Assay results reported in ChEMBL document CHEMBL1123149, “Synthesis and antineoplastic evaluations of 5,8-bis[(aminoalkyl)amino]-1-azaanthracene-9,10-diones” (1985).
≈ marks a conversion by molar mass, not a printed value. Calls of active or inactive are those of the source. No cut-off for these calls is given here.

Assays:
L1210 = assay: In vitro growth inhibitory effect against L1210 murine leukemia cells was determined; type: functional; settings: Mus musculus, read-out: ID50 (the source's name)
Procedure, shortened: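 L1210 cells, 10^5 cells/tube in 4 mL, exposed continuously 96 h to drug added in Me2SO (≤40 μL per culture) at final 0.01, 0.1 and 10 μg/mL, triplicate.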

Mus musculus [1] = assay: Activity against L1210 leukemia cells was studied in mice at 100 mg/kg and determined as MST(treated)/MST(control) x100; Inactive; type: functional, organism-based; design: dose 100 mg/kg
Mus musculus [2] = assay: Activity against L1210 leukemia cells was studied in mice at 100 mg/kg and determined as MST(treated)/MST(control) x100; Toxic; type: functional, organism-based; design: dose 100 mg/kg
Mus musculus [3] = assay: Activity against L1210 leukemia cells was studied in mice at 30 mg/kg and determined as MST(treated)/MST(control) x100; type: functional
Mus musculus [4] = assay: Activity against L1210 leukemia cells was studied in mice at 15 mg/kg and determined as MST(treated)/MST(control) x100; type: functional
Mus musculus [5] = assay: Activity against L1210 leukemia cells was studied in mice at 50 mg/kg and determined as MST(treated)/MST(control) x100; type: functional
Mus musculus [6] = assay: Activity against L1210 leukemia cells was studied in mice at 25 mg/kg and determined as MST(treated)/MST(control) x100; type: functional

Structure (SMILES)	IC50 (L1210)	other results
CC(=O)NCCNc1ccc(NCCNC(C)=O)c2c1C(=O)c1cccnc1C2=O	> 10 µg/mL	
O=C1c2cccnc2C(=O)c2c(O)ccc(O)c21	0.18 µg/mL (≈ 0.746 µM)	T/C (Mus musculus [1]): inactive
CN(C)CCNc1ccc(NCCN(C)C)c2c1C(=O)c1ccccc1C2=O	0.08 µg/mL (≈ 0.21 µM)	T/C (Mus musculus [3]): 150%; T/C (Mus musculus [4]): 117%
CN(C)CCNc1ccc(NCCN(C)C)c2c1C(=O)c1cccnc1C2=O	0.16 µg/mL (≈ 0.419 µM)	T/C (Mus musculus [5]): 130%; T/C (Mus musculus [6]): 120%

Now from value to molecule, other results behind:

IC50 (L1210)	Structure (SMILES)	other results
0.3 µg/mL (≈ 0.687 µM)	CCN(CC)CCNc1ccc(NCCN(CC)CC)c2c1C(=O)c1ccccc1C2=O	
2.4 µg/mL (≈ 5.48 µM)	CCN(CC)CCNc1ccc(NCCN(CC)CC)c2c1C(=O)c1cccnc1C2=O	T/C (Mus musculus [2]): Toxic
1.7 µg/mL (≈ 4.15 µM)	CN(C)CCCNc1ccc(NCCCN(C)C)c2c1C(=O)c1cccnc1C2=O	
